{
  "source": "paper PMC3856692",
  "about": "(Biochemistry, 2013)",
  "key": {"CHIP [1]": {"biological_target": "T1, CHIP (Homo sapiens, UniProt Q9UNE7)", "T1 sequence (Q9UNE7 1-303)": "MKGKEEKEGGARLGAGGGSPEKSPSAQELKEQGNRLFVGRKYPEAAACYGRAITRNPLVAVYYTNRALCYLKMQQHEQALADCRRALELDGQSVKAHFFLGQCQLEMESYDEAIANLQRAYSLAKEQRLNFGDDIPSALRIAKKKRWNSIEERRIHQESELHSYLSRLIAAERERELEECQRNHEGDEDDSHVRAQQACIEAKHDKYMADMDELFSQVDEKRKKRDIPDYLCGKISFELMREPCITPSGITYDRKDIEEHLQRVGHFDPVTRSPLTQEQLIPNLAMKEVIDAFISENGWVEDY", "assay": "Fluorescence polarization", "assay_type": "binding", "conditions": "FP, 20 nM tracer, Figure 2"}, "CHIP [2]": {"biological_target": "T1, CHIP", "assay": "Biolayer interferometry", "assay_type": "binding", "conditions": "for Binding to CHIP (in words): BLI, Figure 1d / Figure 5"}, "[3]": {"assay": "15N relaxation measurements, oligomeric state", "assay_type": "physicochemical", "conditions": "15N relaxation experiments"}, "CHIP [4]": {"system": "CHIP", "assay": "1D 15N NMR relaxation of Hsc70 with or without CHIP", "parameters": "species or system Human", "conditions": "15N relaxation", "method_in_brief": "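15N-labelled full-length Hsc70 with uncleaved N-terminal His tag, 67 µM in 50 mM K2PO4, 200 µM NRLLLTG, 1 mM ADP, 5 mM MgCl2, 10 mM KCl, 0.02% NaN3, pH 7.2, 25 °C, with or without CHIP, at 800 MHz. 1D 15N R1 (10 h) and R2 (4.5 h) experiments were run, plus CSA/dipolar cross-correlated relaxation (T 10.2 ms). The 9.6–8.6 and 8.6–7.8 ppm regions were integrated and fitted single-exponentially, with jackknife errors.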"}, "CHIP [5]": {"system": "CHIP", "assay": "1H-15N TROSY NMR of 15N-labeled Hsc70 with CHIP", "assay_type": "binding, Human", "conditions": "for Change of C-terminal resonances on CHIP binding (in words): residues 639-646 (GPTIEEVD)", "method_in_brief": "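800 MHz TROSY of 15N full-length Hsc70 (uncleaved His tag) in 50 mM K2PO4, 110 µM NRLLLTG, 1 mM ADP, 5 mM MgCl2, 10 mM KCl, 0.02% NaN3, pH 7.2. Spectra: Hsc70 alone at 100 µM (12 h); Hsc70:CHIP 57:21 µM and 40:30 µM (52 h each); 67 µM 1:1 with CHIP; 60 µM 1:1:1 with UbcH5. Tail assigned from 250 µM triple-labelled Hsc70(391–646) 3D spectra at 30 °C.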"}, "[6]": {"biological_target": "T2, CHIP (C-terminus of Hsc70 Interacting Protein), full-length human (human, UniProt Q9UNE7 1-303)", "T2 sequence (looked up)": "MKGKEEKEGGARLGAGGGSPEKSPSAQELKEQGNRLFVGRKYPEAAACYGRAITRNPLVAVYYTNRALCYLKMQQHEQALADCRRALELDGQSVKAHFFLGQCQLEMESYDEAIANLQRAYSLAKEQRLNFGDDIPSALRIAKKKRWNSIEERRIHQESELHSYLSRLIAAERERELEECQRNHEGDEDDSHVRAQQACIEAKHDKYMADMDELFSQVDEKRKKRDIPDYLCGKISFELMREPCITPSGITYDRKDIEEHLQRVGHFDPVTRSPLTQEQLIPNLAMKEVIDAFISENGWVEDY", "assay": "fluorescence polarisation"}},
  "note": "“Also recorded” adds a separate entry of the source. Primed or numbered codes have the meaning given here. No end group written: not given here. 5FAM′ = 5-carboxyfluorescein",
  "data": [
    {"molecule": "5FAM-DVEEM", "values": [
      {"measurement": "Binding / affinity of fluorescent probes for CHIP (in words)", "setting": "CHIP [1]", "result": "no affinity for CHIP"},
      {"measurement": "Binding / affinity of fluorescent probes for CHIP (in words)", "setting": "CHIP [1]; listed as DVEEM", "result": "had no affinity for CHIP"}
    ]},
    {"molecule": "5FAM-MEEVD", "values": [
      {"measurement": "Binding / affinity of fluorescent probes for CHIP (in words)", "setting": "CHIP [1]", "result": "nearly identical affinity to the longer peptide"},
      {"measurement": "Binding / affinity of fluorescent probes for CHIP (in words)", "setting": "CHIP [1]; listed as MEEVD", "result": "binds with affinity equal to that of the longer probe"}
    ]},
    {"molecule": "Hsc70ΔEEVD: Hsc70 mutant lacking the EEVD sequence", "values": [
      {"measurement": "Binding to CHIP (in words)", "setting": "CHIP [2]", "result": "Neither the Hsc70ΔSBD, nor the Hsc70ΔEEVD mutant displayed any ability to bind CHIP; also recorded: cannot bind CHIP"}
    ]},
    {"molecule": "NBD: nucleotide-binding domain, Hsc70 residues 1–383", "values": [
      {"measurement": "Binding to CHIP (in words)", "setting": "CHIP [2]; listed as Hsc70ΔSBD", "result": "Neither the Hsc70ΔSBD, nor the Hsc70ΔEEVD mutant displayed any ability to bind CHIP; also recorded: cannot bind CHIP"}
    ]},
    {"molecule": "SBD: substrate-binding domain, Hsc70 residues 391–646", "values": [
      {"measurement": "Oligomeric state (in words)", "setting": "[3]", "result": "dimeric"}
    ]},
    {"molecule": "wtHsc70: Human full-length Hsc70 (HspA8; 1–646)", "values": [
      {"measurement": "Rotational correlation time of structured area with vs without CHIP (in words)", "setting": "CHIP [4]", "result": "not increased upon binding to CHIP"},
      {"measurement": "Oligomeric state (in words)", "setting": "[3]", "result": "monomeric at 100 µM"},
      {"measurement": "Change of TROSY spectrum on addition of UbcH5c or excess CHIP (in words)", "setting": "CHIP [5]; 1:1:1 15N Hsc70, CHIP and UbcH5c, 60 µM, or excess CHIP (data not shown)", "result": "does not further change the spectrum"},
      {"measurement": "Change of TROSY spectrum on CHIP binding (in words)", "setting": "CHIP [5]; 800 MHz, ADP and NRLLLTG bound state, pH 7.2, 25°C, 1:1 wtHsc70:CHIP", "result": "barely distinguishable from that of wtHsc70 alone"},
      {"measurement": "Change of resonances of residues 616–636 on CHIP binding (in words)", "setting": "CHIP [5]; assigned upstream residues 616–636 of unstructured tail", "result": "remained visible and relatively unaffected by the presence of CHIP"},
      {"measurement": "Change of C-terminal resonances on CHIP binding (in words)", "setting": "CHIP [5]", "result": "progressively disappear upon complex formation; also recorded: disappear from the wtHsc70 NMR spectrum"},
      {"measurement": "Change of C-terminal resonances on CHIP binding (in words)", "setting": "CHIP [5]; listed as Hsc70", "result": "disappear from the NMR spectrum"},
      {"measurement": "Hsc70-CHIP binding stoichiometry", "setting": "CHIP [2]; Hsc70 per CHIP", "result": "two molecules of Hsc70"},
      {"measurement": "Kd", "setting": "CHIP [2]; abstract, binding of Hsc70 to CHIP", "result": "~60", "unit": "nM"},
      {"measurement": "Slower dissociation than C-terminal peptide", "setting": "CHIP [2]; koff, wtHsc70 vs C-terminal peptide", "result": "~ 5 fold"},
      {"measurement": "Apparent molecular weight of the Hsc70-CHIP complex", "setting": "CHIP [2]; two molecules of Hsc70 and CHIP homodimer", "result": 210, "unit": "kDa"},
      {"measurement": "Increase in binding free energy relative to isolated C-terminal peptide", "setting": "CHIP [2]; wtHsc70 vs C-terminal peptide", "result": 1.08, "unit": "kcal/M"},
      {"measurement": "Extra binding free energy beyond EEVD", "setting": "CHIP [2]; wtHsc70 vs isolated peptide", "result": 1.08, "unit": "kcal/mol"}
    ]},
    {"molecule": "{5FAM′}-DDTSRMEEVD", "note": "[5FAM-DDTSRMEEVD (Hsp90α-derived C-terminus, residues 723-732)]", "values": [
      {"measurement": "binding result", "setting": "[6]", "result": "binds"}
    ]},
    {"molecule": "{5FAM′}-MEEVD", "note": "[5FAM-MEEVD]", "values": [
      {"measurement": "Kd", "setting": "[6]", "result": "1500 ± 76", "unit": "nM"}
    ]}
  ]
}
